Laboratory results from ChEMBL document CHEMBL1122703, “Antihypertensives. N-1H-Pyrrol-1-yl-3-pyridazinamines” (J Med Chem, 1984).

Experiments:
Rattus norvegicus = assay: Oral dose which produces a 30 mmHg drop of systolic blood pressure (calculated on regression line); format: functional; conditions: Artery
How it was run: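 Groups of three male conscious spontaneously hypertensive rats; compound suspended in aqueous 0.5% methocel and given by gavage at 2 mL/kg. Systolic pressure measured by indirect tail-cuff before and 2 and 4 h after dosing, following 20 min warming at 37 °C. The dose giving a 30 mmHg fall was read from the regression line of maximum fall against log dose.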

[1] = Partition coefficient (logD7.4); conditions: octanol/water, pH 7.4
Canis familiaris [2] = assay: Effect of compound (given intravenously) on systolic blood pressure in conscious renal hypertensive dogs at 10 h; format: functional, Canis lupus familiaris, Artery
How it was run: (§1)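 Groups of four conscious mongrel renal hypertensive dogs; compound dissolved in distilled water and given intravenously at 0.5 mL/kg (1 mg/kg or 0.3 mg/kg in the time-course table). Systolic pressure and heart rate measured indirectly at the tail with a sensor and pressure cuff, at 0, 4, 6, 8, 10, 12 and 20 h. Values are mean ± SE of four animals.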

Canis familiaris [3] = assay: Effect of compound (given intravenously) on systolic blood pressure in conscious renal hypertensive dogs at 4 h; format: functional, Canis lupus familiaris, Artery; how it was run: as §1
Canis familiaris [4] = assay: Effect of compound (given intravenously) on heart rate in conscious renal hypertensive dogs at 4 h; format: functional, Canis lupus familiaris; how it was run: as §1
Canis familiaris [5] = assay: Effect of compound (given intravenously) on systolic blood pressure in conscious renal hypertensive dogs at 20 h; format: functional, Canis lupus familiaris, Artery; how it was run: as §1
Canis familiaris [6] = assay: Effect of compound (given intravenously) on systolic blood pressure in conscious renal hypertensive dogs at 6 h; format: functional, Canis lupus familiaris, Artery; how it was run: as §1
Canis familiaris [7] = assay: Effect of compound (given intravenously) on heart rate in conscious renal hypertensive dogs at 10 h; format: functional, Canis lupus familiaris; how it was run: as §1
Canis familiaris [8] = assay: Effect of compound (given intravenously) on systolic blood pressure in conscious renal hypertensive dogs at 8 h; format: functional, Canis lupus familiaris, Artery; how it was run: as §1
Canis familiaris [9] = assay: Effect of compound (given intravenously) on heart rate in conscious renal hypertensive dogs at 0 h; format: functional, Canis lupus familiaris; how it was run: as §1
Canis familiaris [10] = assay: Effect of compound (given intravenously) on heart rate in conscious renal hypertensive dogs at 12 h; format: functional, Canis lupus familiaris; how it was run: as §1
Canis familiaris [11] = assay: Effect of compound (given intravenously) on heart rate in conscious renal hypertensive dogs at 20 h; format: functional, Canis lupus familiaris; how it was run: as §1
Canis familiaris [12] = assay: Effect of compound (given intravenously) on systolic blood pressure in conscious renal hypertensive dogs at 0 h; format: functional, Canis lupus familiaris, Artery; how it was run: as §1
Canis familiaris [13] = assay: Effect of compound (given intravenously) on systolic blood pressure in conscious renal hypertensive dogs at 12 h; format: functional, Canis lupus familiaris, Artery; how it was run: as §1
Canis familiaris [14] = assay: Effect of compound (given intravenously) on heart rate in conscious renal hypertensive dogs 6 h; format: functional, Canis lupus familiaris; how it was run: as §1
Canis familiaris [15] = assay: Effect of compound (given intravenously) on heart rate in conscious renal hypertensive dogs at 8 h; format: functional, Canis lupus familiaris; how it was run: as §1

**Q.** With Cc1ccc(C)n1Nc1ccc(N(CCO)CCO)nn1 as the compound, how does the ED30 (Rattus norvegicus) read?
**A.** > 100 mg/kg

**Q.** For CCOCCN(CCOCC)c1ccc(Nn2c(C)ccc2C)nn1, which ED30 (Rattus norvegicus) is on record?
**A.** 2 mg/kg

**Q.** For Cc1ccc(C)n1Nc1ccc(N(CCO)CC(C)O)nn1 (stereo not drawn), which ED30 (Rattus norvegicus) is on record?
**A.** > 100 mg/kg

**Q.** With Cc1ccc(C)n1Nc1nnc(N2CCOCC2)c2c1CCCC2 as the compound, how does the ED30 (Rattus norvegicus) read?
**A.** ~33 mg/kg

**Q.** Which ED30 (Rattus norvegicus) does the source give for Cc1ccc(C)n1Nc1ccc(N2CCC(O)CC2)nn1 here?
**A.** 12.6 mg/kg

**Q.** With Cc1ccc(C)n1Nc1ccc(N2CCCC2)nn1 as the compound, how does the ED30 (Rattus norvegicus) read?
**A.** > 100 mg/kg

**Q.** For CN(c1ccc(N2CCOCC2)nn1)n1cccc1, which ED30 (Rattus norvegicus) is on record?
**A.** 16.5 mg/kg

**Q.** For CCc1ccc(CC)n1Nc1ccc(N2CCOCC2)nn1, which logD [1] is on record?
**A.** 2.71

**Q.** And the ED30 (Rattus norvegicus)?
**A.** 15.4 mg/kg

**Q.** Which ED30 (Rattus norvegicus) does the source give for Cc1ccc(C)n1Nc1ccc(N2CCN(C)CC2)nn1 here?
**A.** ~43 mg/kg

**Q.** With COCCN(C)c1ccc(Nn2c(C)ccc2C)nn1 as the compound, how does the logD [1] read?
**A.** 2.16

**Q.** What about the ED30 (Rattus norvegicus) of the same compound?
**A.** 7 mg/kg

**Q.** For CCN(CC)c1ccc(Nn2c(C)ccc2C)nn1, which ED30 (Rattus norvegicus) is on record?
**A.** 3.9 mg/kg

**Q.** With Cc1ccc(C)n1Nc1ccc(N(CC(C)O)CC(C)O)nn1 (stereo not drawn) as the compound, how does the ED30 (Rattus norvegicus) read?
**A.** ~54 mg/kg

**Q.** For CC(=O)N(c1ccc(N2CCOCC2)nn1)n1c(C)ccc1C, which logD [1] is on record?
**A.** 1.64

**Q.** And the ED30 (Rattus norvegicus)?
**A.** 11.8 mg/kg

**Q.** With Cc1ccc(C)n1Nc1ccc(N(C)C)nn1 as the compound, how does the ED30 (Rattus norvegicus) read?
**A.** ~22 mg/kg

**Q.** With Cc1ccc(C)n1Nc1nnc(N2CCOCC2)c2ccccc12 as the compound, how does the ED30 (Rattus norvegicus) read?
**A.** ~91 mg/kg

**Q.** For Cc1ccc(C)n1Nc1ccc(N2C(C)COCC2C)nn1 (stereo not drawn), which ED30 (Rattus norvegicus) is on record?
**A.** 18.5 mg/kg

**Q.** For Cc1ccc(C)n1Nc1ccc(N2CCSCC2)nn1, which ED30 (Rattus norvegicus) is on record?
**A.** ~25 mg/kg

**Q.** Which ED30 (Rattus norvegicus) does the source give for Cc1ccc(C)n1Nc1ccc(N2CCCCC2)nn1 here?
**A.** 10 mg/kg

**Q.** With Cc1ccc(C)n1Nc1ccc(N2CCNCC2)nn1 as the compound, how does the ED30 (Rattus norvegicus) read?
**A.** 30 mg/kg

**Q.** Which ED30 (Rattus norvegicus) does the source give for Cc1ccc(C)n1Nc1nnc(N2CCC(O)CC2)c2ccccc12 here?
**A.** ~33 mg/kg

**Q.** With COCCN(CCOC)c1ccc(Nn2c(C)ccc2C)nn1 as the compound, how does the ED30 (Rattus norvegicus) read?
**A.** 2.7 mg/kg

**Q.** With Cc1cc(N2CCOCC2)nnc1Nn1c(C)ccc1C as the compound, how does the ED30 (Rattus norvegicus) read?
**A.** ~26 mg/kg

**Q.** For c1ccn(Nc2ccc(N3CCOCC3)nn2)c1, which ED30 (Rattus norvegicus) is on record?
**A.** > 100 mg/kg

**Q.** Which ED30 (Rattus norvegicus) does the source give for C=CCN(CC=C)c1ccc(Nn2c(C)ccc2C)nn1 here?
**A.** 11.4 mg/kg

**Q.** With Cc1ccc(C)n1N(C)c1ccc(N2CCOCC2)nn1 as the compound, how does the logD [1] read?
**A.** 2.21

**Q.** And the ED30 (Rattus norvegicus)?
**A.** 15.8 mg/kg

**Q.** For Cc1ccc(C)n1Nc1ccc(N(C)CC(C)O)nn1 (stereo not drawn), which ED30 (Rattus norvegicus) is on record?
**A.** 7.7 mg/kg

**Q.** With Cc1c(Nn2c(C)ccc2C)nnc(N2CCOCC2)c1C as the compound, how does the ED30 (Rattus norvegicus) read?
**A.** 35 mg/kg

**Q.** With NNc1nncc2ccccc12 [HYDRALAZINE] as the compound, how does the Pressure (Canis familiaris [2]) read?
**A.** 188 mmHg

**Q.** What about the Pressure (Canis familiaris [3]) of the same compound?
**A.** 135 mmHg

**Q.** And the Heart rate (Canis familiaris [4])?
**A.** 128 beats min-1

**Q.** And the Pressure (Canis familiaris [5])?
**A.** 188 mmHg

**Q.** And the Pressure (Canis familiaris [6])?
**A.** 138 mmHg

**Q.** What about the Heart rate (Canis familiaris [7]) of the same compound?
**A.** 125 beats min-1

**Q.** And the Pressure (Canis familiaris [8])?
**A.** 148 mmHg

**Q.** And the Heart rate (Canis familiaris [9])?
**A.** 78 beats min-1

**Q.** And the Heart rate (Canis familiaris [10])?
**A.** 118 beats min-1

**Q.** What about the Heart rate (Canis familiaris [11]) of the same compound?
**A.** 115 beats min-1

**Q.** And the Pressure (Canis familiaris [12])?
**A.** 188 mmHg

**Q.** What about the Pressure (Canis familiaris [13]) of the same compound?
**A.** 190 mmHg

**Q.** With Cc1ccc(C)n1Nc1ccc(N2CCOCC2)nn1.Cl [MOPIDRALAZINE HYDROCHLORIDE] as the compound, how does the Pressure (Canis familiaris [2]) read?
**A.** 147 mmHg

**Q.** What about the Pressure (Canis familiaris [3]) of the same compound?
**A.** 168 mmHg

**Q.** And the Heart rate (Canis familiaris [14])?
**A.** 100 beats min-1

**Q.** And the Heart rate (Canis familiaris [4])?
**A.** 92 beats min-1

**Q.** What about the Heart rate (Canis familiaris [15]) of the same compound?
**A.** 110 beats min-1

**Q.** And the Pressure (Canis familiaris [5])?
**A.** 187 mmHg

**Q.** What about the Pressure (Canis familiaris [6]) of the same compound?
**A.** 150 mmHg

**Q.** What about the Heart rate (Canis familiaris [7]) of the same compound?
**A.** 107 beats min-1

**Q.** What about the Pressure (Canis familiaris [8]) of the same compound?
**A.** 140 mmHg

**Q.** And the Heart rate (Canis familiaris [9])?
**A.** 80 beats min-1

**Q.** What about the Heart rate (Canis familiaris [10]) of the same compound?
**A.** 105 beats min-1

**Q.** And the Heart rate (Canis familiaris [11])?
**A.** 105 beats min-1

**Q.** What about the ED30 (Rattus norvegicus) of the same compound?
**A.** 3.9 mg/kg

**Q.** What about the Pressure (Canis familiaris [12]) of the same compound?
**A.** 190 mmHg

**Q.** What about the Pressure (Canis familiaris [13]) of the same compound?
**A.** 165 mmHg
